The values that follow come from ChEMBL document CHEMBL1124794, “Synthesis, chemistry, and antineoplastic activity of alpha-halopyridinium salts: potential pyridone prodrugs of acylated vinylogous carbinolamine tumor inhibitors” (J Med Chem, 1990).

The subject of series [1] is P388. Nature of the series: In vivo activity against P388 Lymphocytic Leukemia in CD2F1 mice at the dose of 100 mg/kg, activity expressed as TDS; 5/6. The format is functional, Mus musculus. The method in brief:
(§1)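 CD2F1 mice were inoculated with ascitic fluid holding ca. 10^6 P388 cells. Drug was given daily from 24 h after inoculation, from solutions or suspensions made fresh each day, some as a saline suspension. TDS is survivors/initial animals on day 5. BWD is body weight on day 5 minus day 1. %T/C compares median survival of treated and control mice.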

The nature of series [2]: Effect of phosphate buffer on carbamate hydrolysis in acetonitrile-water at the concentration of 0.05 M on pH 7.4, 25 degree C. The method, boiled down: (§2)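 Bis-carbamate in acetonitrile–water (1:1), 25 ± 0.1 °C. Citrate buffer at pH 3.0 or phosphate buffer at pH 7.4, at 0.01, 0.025 or 0.05 M, ionic strength 0.136 (KCl). Kinetics followed by HPLC as the decrease in bis-carbamate peak area. The regression slope of ln(area0/areat) vs time gave pseudo-first-order kobs. Duplicates averaged.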

Series [3] can be described thus: Half life at the concentration of 0.05 M. The format is ADME.
Series [4] deals with L1210. Nature of the series: In vivo activity against murine L1210 tumor system at the dose of 36 mg/kg, activity expressed as %T/C. The format is functional, Mus musculus. The method, boiled down:
(§3)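 L1210 lymphocytic leukemia: ascitic fluid with ca. 10^6 cells injected ip into CD2F1 mice. Dosing started 24 h after inoculation and was repeated daily for five doses in total, from solutions or suspensions made fresh each day. Toxicity day survivors were scored on day 5. Body weight difference is day 5 minus day 1. %T/C is based on median survival time versus controls.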

The subject of series [5] is P388. Nature of the series: In vivo activity against P388 Lymphocytic Leukemia in CD2F1 mice at the dose of 200 mg/kg, activity expressed as body weight difference; T-C. The format is functional, Mus musculus. The method in brief: as §1
Series [6] has as its system P388. Kind of series: In vivo activity against P388 Lymphocytic Leukemia in CD2F1 mice at the dose of 25 mg/kg, activity expressed as body weight difference; T-C. The format is functional, Mus musculus. The method, boiled down: as §1
For series [7], the system named is L1210. Kind of series: In vivo activity against murine L1210 tumor system at the dose of 21.6 mg/kg, activity expressed as KE. The format is functional, Mus musculus. The method in brief:
as §3

Series [8] has as its system P388. Kind of series: In vivo activity against P388 Lymphocytic Leukemia in CD2F1 mice at the dose of 400 mg/kg, activity expressed as body weight difference; T-C. The format is functional, Mus musculus. The method, boiled down:
as §1

Series [9] deals with P388. Kind of series: In vivo activity against P388 Lymphocytic Leukemia in CD2F1 mice at the dose of 100 mg/kg, activity expressed as body weight difference; T-C. The format is functional, Mus musculus. The method, boiled down: as §1
Series [10] is described as follows: In vivo activity against murine M5076 tumor system at the dose of 36 mg/kg, activity expressed as %T/C. The format is functional, Mus musculus. The method in brief:
(§4)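 M5076: ascitic fluid with ca. 10^6 cells inoculated ip into CD2F1 mice. Dosing started 24 h after inoculation and was then given every 4 days for four doses in total, from solutions or suspensions made fresh each day. Toxicity day survivors were scored on day 5. Body weight difference is day 14 minus day 1. %T/C is based on median survival time versus controls.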

Series [11] can be described thus: Half life at the concentration of 0.025 M. The format is ADME.
For series [12], the system named is L1210. Kind of series: In vivo activity against murine L1210 tumor system at the dose of 21.6 mg/kg, activity expressed as body weight difference; T-C. The format is functional, Mus musculus. The method, boiled down:
as §3

A short description of series [13]: In vivo activity against murine M5076 tumor system at the dose of 21.6 mg/kg, activity expressed as body weight difference; T-C. The format is functional, Mus musculus. The method in brief: as §4
For series [14], the system named is L1210. Nature of the series: In vivo activity against murine L1210 tumor system at the dose of 166.7 mg/kg, activity expressed as %T/C. The format is functional, Mus musculus. The method in brief:
as §3

Series [15] concerns L1210. Kind of series: In vivo activity against murine L1210 tumor system at the dose of 100 mg/kg, activity expressed as body weight difference; T-C. The format is functional, Mus musculus. The method in brief: as §3
In series [16] the test system is L1210. Kind of series: In vivo activity against murine L1210 tumor system at the dose of mg/kg, activity expressed as %T/C. The format is functional, Mus musculus. The method in brief: as §3
A short description of series [17]: Half life at the pH 4.0. The format is ADME. The settings on record: buffer. The method in brief:
(§5)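 Bis-carbamate in acetonitrile–water (1:1; buffer added to a 0.5 mg/mL acetonitrile solution), 0.05 M buffer, ionic strength 0.136 (KCl), 25 ± 0.1 °C. Buffers: phosphate pH 2.0; citrate pH 3.0–3.5; succinate pH 4.0; acetate pH 5.0; phosphate pH 6.0–8.0; borate pH 9.0; carbonate pH 10.0. HPLC bis-carbamate peak-area loss, ln(area0/areat) vs time slope = kobs. Duplicates averaged.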

In series [18] the test system is P388. Kind of series: In vivo activity against P388 Lymphocytic Leukemia in CD2F1 mice at the dose of 400 mg/kg, activity expressed as TDS; 2/6. The format is functional, Mus musculus. The method, boiled down:
as §1

Series [19] in a line: Half life at the buffer concentration of 0.01 M. The format is ADME. The method in brief: as §2
The nature of series [20]: Half life at the pH 3.5. The format is ADME. The settings on record: buffer. The method in brief: as §5
For series [21], the system named is L1210. Nature of the series: In vivo activity against murine L1210 tumor system at the dose of 21.6 mg/kg, activity expressed as TDS; 6/6. The format is functional, Mus musculus. The method in brief: as §3
Series [22] is described as follows: In vivo activity against murine M5076 tumor system at the dose of 25 mg/kg, activity expressed as KE. The format is functional, Mus musculus. The method, boiled down:
as §4

Series [23] can be described thus: In vivo activity against murine M5076 tumor system at the dose of 50 mg/kg, activity expressed as KE. The format is functional, Mus musculus.
Series [24] relates to MX1. Nature of the series: In vivo activity against murine MX-1 tumor system at the dose of 75 mg/kg, activity expressed as TDS; 4/6. The format is functional, Mus musculus.
Series [25] deals with L1210. Kind of series: In vivo activity against murine L1210 tumor system at the dose of 50 mg/kg, activity expressed as body weight difference. The format is functional, Mus musculus. The method, boiled down: as §3
Series [26] concerns L1210. Kind of series: In vivo activity against murine L1210 tumor system at the dose of 100 mg/kg, activity expressed as TDS; 0/6. The format is functional, Mus musculus. The method, boiled down:
as §3

Series [27] is described as follows: Effect of pH on the hydrolysis of pyridinium Moity in 0.05 M buffer concentration at the pH 6.5. The format is ADME. The method, boiled down: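 Pyridinium salt in 0.05 M phosphate buffer, pH 6.0–8.0 (set by pH meter), ionic strength 0.25 M, 25 °C. Decrease in the pyridinium UV absorbance maximum followed over time to give pseudo-first-order kobs and half-life.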

Series [28] can be described thus: Half life at the buffer concentration of 0.10 M. The format is ADME. The method, boiled down: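 α-Fluoropyridinium hydrolysis to pyridone in phosphate buffer at 0.02, 0.05 or 0.10 M, pH 6.5 or 8.0, ionic strength […] °C. Pyridinium UV absorbance maximum followed with time to give pseudo-first-order kobs and half-life.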
A short description of series [29]: In vivo activity against murine M5076 tumor system at the dose of 50 mg/kg, activity expressed as body weight difference. The format is functional, Mus musculus.
Series [30] concerns L1210. Nature of the series: In vivo activity against murine L1210 tumor system at the dose of 50 mg/kg, activity expressed as %T/C. The format is functional, Mus musculus. The method in brief: as §3
Series [31] has as its system P388. Kind of series: In vivo activity against P388 Lymphocytic Leukemia in CD2F1 mice at the dose of 12.5 mg/kg, activity expressed as body weight difference. The format is functional, Mus musculus. The method in brief:
as §1

The subject of series [32] is MX1. Nature of the series: In vivo activity against murine MX-1 tumor system at the dose of 75 mg/kg, activity expressed as %T/C. The format is functional, Mus musculus.
For series [33], the system named is L1210. Kind of series: In vivo activity against murine L1210 tumor system at the dose of 50 mg/kg, activity expressed as KE. The format is functional, Mus musculus. The method in brief: as §3
Series [34] can be described thus: In vivo activity against murine M5076 tumor system at the dose of 50 mg/kg, activity expressed as TDS; 10/10. The format is functional, Mus musculus.
Series [35] is described as follows: In vivo activity against murine M5076 tumor system at the dose of 25 mg/kg, activity expressed as %T/C. The format is functional, Mus musculus. The method, boiled down:
as §4

What is called half-life is how long it takes for the measured level to halve. A higher half-life goes with slow decline. What is called T/C is the result in the treated group divided by that in the control group, in per cent.

Values joined by “and” are separate entries in the source; they are usually repeats but may differ in a detail not shown here. Equal values may be shown once.

As for `CC(C)NC(=O)OCc1c(COC(=O)NC(C)C)c(-c2ccn(C)c(=O)c2)n2c1CCC2`, the TDS is given as 5 in the series on P388 [1], 2 with P388 [18] and 6 in the series on L1210 [21]. Further, in series [2], the k obs was 0.000217 s⁻¹. The half-life in [3] was 22.8 min; in [11], 20.3 min; in series [17] it was 46.7 min; in series [20] it was 32.5 min. In addition, the T/C is 135% in the series on L1210 [4], 117% in series [10], 110% in the series with L1210 [14] and 135% in the series with L1210 [16]. For the same compound, the BWD is listed as -1.4 g in the series on P388 [5]; -0.6 g in the series on P388 [6]; -1 g in the series with P388 [8]; -1.8 g in the series on P388 [9]; -0.3 g with L1210 [12]; 1.7 g in [13]. Moreover, in the series on L1210 [15], the BWD is reported as -4.2 g. The KE in the series on L1210 [7] was -0.86. Besides, the T1/2 in series [19] was 19.86 min and 52.31 min.
Consider `CC(C)NC(=O)OCc1c(COC(=O)NC(C)C)c(-c2cc[n+](C)c(F)c2)n2c1CCC2.[I-]`, for which the KE was -1.98 in series [22], -1.59 in series [23] and -1.94 in the series with L1210 [33]. The TDS in the series with MX1 [24] was found to be 4; with L1210 [26] it was 0; in series [34], 10. Further, the values for the BWD (with L1210 [25]; in [29]; in the series on P388 [31]) were -0.8 g, 1.4 g and -1.3 g, respectively. Besides, in series [27], the K obs was 0.0153 min⁻¹. For the same compound, in series [28], the T1/2 was 50.3 min and 19.25 min. Also, the T/C amounted to 118% with L1210 [30], 34% with MX1 [32] and 104% in series [35].
